# Paper PMC10432884 (Clinical and Translational Science, 2023)
# “Also recorded” adds a separate entry of the source.
# Assay: MAD phase pharmacokinetics
# Assay type: in vivo, human
# Conditions: for PTR, GeoMean / PTR, Median: peak-to-trough ratio; for R max, GeoMean / R max, Median: accumulation ratio from C max; for R through, GeoMean / R through, Median: accumulation ratio from C trough; for t 1/2_eff, Median / t 1/2_eff, GeoMean: effective half-life based on accumulation; for AUC / Cmax / concentration at 11 day / concentration at 12 day / concentration at 13 day / concentration at 14 day / Tmax / concentration at 1 day: human, plasma, oral; for AUC: AUC τ; for Cmax: C max; for concentration at 11 day / concentration at 12 day / concentration at 13 day / concentration at 14 day / concentration at 1 day: C trough
# Procedure, shortened: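 MAD phase, 2–15 mg q.d. oral for 14 days. Plasma was sampled predose daily and 15 min–48 h on days 1 and 14. Urine was pooled over 24 h on days 1 and 14. One CSF sample was taken 3 h postdose on day 7 (10 mg cohort). All matrices were assayed by validated LC-MS/MS. Derived: Cmax, Tmax, t1/2, AUCτ, Ctrough, peak-to-trough ratio, accumulation ratios, and CSF/plasma ratio corrected for protein binding. Results reported as geometric means (95% CI) and medians.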
# [1] = 2 mg, GeoMean, MAD 2 mg q.d., day 14
# [2] = 2 mg, Median, MAD 2 mg q.d., day 14
# [3] = 5 mg, GeoMean, MAD 5 mg q.d., day 1
# [4] = 5 mg, GeoMean, MAD 5 mg q.d., day 14
# [5] = 5 mg, Median, MAD 5 mg q.d., day 1
# [6] = 5 mg, Median, MAD 5 mg q.d., day 14
# [7] = 10 mg, GeoMean, MAD 10 mg q.d., day 1
# [8] = 10 mg, GeoMean, MAD 10 mg q.d., day 14
# [9] = 10 mg, Median, MAD 10 mg q.d., day 1
# [10] = 10 mg, Median, MAD 10 mg q.d., day 14
# [11] = 15 mg, GeoMean, MAD 15 mg q.d., day 1
# [12] = 15 mg, GeoMean, MAD 15 mg q.d., day 14
# [13] = 15 mg, Median, MAD 15 mg q.d., day 1
# [14] = 15 mg, Median, MAD 15 mg q.d., day 14
smiles,measurement,setting,value
"Fc1ccccc1Cc1nc(-c2nc(C(F)(F)F)n[nH]2)cn2ccnc12 [zagociguat, 8‐(2‐fluorobenzyl)‐6‐(3‐(trifluoromethyl)‐1H‐1,2,4‐triazol‐5‐yl)imidazo[1,2‐a]pyrazine]",CNS penetration,CSF sampling during the MAD phase,confirmed by cerebrospinal fluid sampling; also recorded: confirmed by CSF sampling
same,Dose level from which detectable in urine,MAD,2 mg
same,"C trough, GeoMean","MAD 2 mg q.d., day 1",161.13 ng/mL
same,"C trough, Median","MAD 2 mg q.d., day 1",157.0 ng/mL
same,"PTR, GeoMean","MAD 2 mg q.d., day 1",1.62
same,"PTR, Median","MAD 2 mg q.d., day 1",1.64
same,"PTR, GeoMean","MAD 2 mg q.d., day 14",1.41
same,"PTR, Median","MAD 2 mg q.d., day 14",1.40
same,"R max, GeoMean",MAD 2 mg q.d.,3.38
same,"R max, Median",MAD 2 mg q.d.,3.32
same,"R through, GeoMean",MAD 2 mg q.d.,3.87
same,"R through, Median",MAD 2 mg q.d.,4.06
same,"t 1/2_eff, Median",MAD 2 mg q.d.,54.46 h
same,"PTR, GeoMean","MAD 5 mg q.d., day 1",1.55
same,"PTR, Median","MAD 5 mg q.d., day 1",1.50
same,"PTR, GeoMean","MAD 5 mg q.d., day 14",1.35
same,"PTR, Median","MAD 5 mg q.d., day 14",1.34
same,"R max, GeoMean",MAD 5 mg q.d.,3.45
same,"R max, Median",MAD 5 mg q.d.,3.56
same,"R through, GeoMean",MAD 5 mg q.d.,3.98
same,"R through, Median",MAD 5 mg q.d.,3.79
same,"t 1/2_eff, GeoMean",MAD 5 mg q.d.,54.60 h
same,"t 1/2_eff, Median",MAD 5 mg q.d.,56.63 h
same,"PTR, Median","MAD 10 mg q.d., day 1",1.36
same,"PTR, GeoMean","MAD 10 mg q.d., day 14",1.37
same,"PTR, Median","MAD 10 mg q.d., day 14",1.37
same,"R max, GeoMean",MAD 10 mg q.d.,3.60
same,"R max, Median",MAD 10 mg q.d.,3.68
same,"R through, GeoMean",MAD 10 mg q.d.,3.79
same,"R through, Median",MAD 10 mg q.d.,3.56
same,"t 1/2_eff, GeoMean",MAD 10 mg q.d.,54.29 h
same,"t 1/2_eff, Median",MAD 10 mg q.d.,54.53 h
same,"C trough, GeoMean","MAD 15 mg q.d., day 1",1173.20 ng/mL
same,"C trough, Median","MAD 15 mg q.d., day 1",1165 ng/mL
same,"PTR, GeoMean","MAD 15 mg q.d., day 1",1.38
same,"PTR, Median","MAD 15 mg q.d., day 1",1.37
same,"C trough, GeoMean","MAD 15 mg q.d., day 11",4149.25 ng/mL
same,"C trough, Median","MAD 15 mg q.d., day 11",4140 ng/mL
same,"C trough, GeoMean","MAD 15 mg q.d., day 12",4246.79 ng/mL
same,"C trough, Median","MAD 15 mg q.d., day 12",4140 ng/mL
same,"C trough, GeoMean","MAD 15 mg q.d., day 13",4157.21 ng/mL
same,"C trough, Median","MAD 15 mg q.d., day 13",4160 ng/mL
same,"C trough, GeoMean","MAD 15 mg q.d., day 14",4377.90 ng/mL
same,"C trough, Median","MAD 15 mg q.d., day 14",4275 ng/mL
same,"PTR, GeoMean","MAD 15 mg q.d., day 14",1.35
same,"PTR, Median","MAD 15 mg q.d., day 14",1.33
same,"R max, GeoMean",MAD 15 mg q.d.,3.61
same,"R max, Median",MAD 15 mg q.d.,3.54
same,"R through, GeoMean",MAD 15 mg q.d.,3.73
same,"R through, Median",MAD 15 mg q.d.,3.81
same,"t 1/2_eff, GeoMean",MAD 15 mg q.d.,52.80 h
same,"t 1/2_eff, Median",MAD 15 mg q.d.,51.81 h
same,Dose linearity analysis using AUC τ and C max,MAD day 1 and day 14 (Table S6),indicated dose proportionality
same,Day on which steady-state was attained,"MAD, all doses administered, Helmert contrasts of trough concentrations",11 days
same,AUC,"both, 2 mg, GeoMean, MAD 2 mg q.d., day 1",4500 ng·h/mL
same,AUC,"both, 2 mg, GeoMean, MAD 2 mg q.d., day 14",16900 ng·h/mL
same,AUC,"both, 2 mg, Median, MAD 2 mg q.d., day 1",4520 ng·h/mL
same,AUC,"both, 2 mg, Median, MAD 2 mg q.d., day 14",17000 ng·h/mL
same,Cmax,"2 mg, GeoMean, MAD 2 mg q.d., day 1",260 ng/mL
same,Cmax,[1],880 ng/mL
same,Cmax,"2 mg, Median, MAD 2 mg q.d., day 1",268 ng/mL
same,Cmax,[2],888 ng/mL
same,concentration at 11 day,"2 mg, GeoMean, MAD 2 mg q.d., day 11",587 ng/mL
same,concentration at 12 day,"2 mg, GeoMean, MAD 2 mg q.d., day 12",593 ng/mL
same,concentration at 13 day,"2 mg, GeoMean, MAD 2 mg q.d., day 13",616 ng/mL
same,concentration at 14 day,[1],624 ng/mL
same,concentration at 11 day,"2 mg, Median, MAD 2 mg q.d., day 11",579 ng/mL
same,concentration at 12 day,"2 mg, Median, MAD 2 mg q.d., day 12",584 ng/mL
same,concentration at 13 day,"2 mg, Median, MAD 2 mg q.d., day 13",610 ng/mL
same,concentration at 14 day,[2],632 ng/mL
same,Tmax,"2 mg, T max, Median, MAD 2 mg q.d., day 1",1 h
same,Tmax,"2 mg, T max, Median, MAD 2 mg q.d., day 14",1 h
same,AUC,[3],11000 ng·h/mL
same,AUC,[4],42100 ng·h/mL
same,AUC,[5],11500 ng·h/mL
same,AUC,[6],43900 ng·h/mL
same,Cmax,[3],602 ng/mL
same,Cmax,[4],2080 ng/mL
same,Cmax,[5],597 ng/mL
same,Cmax,[6],2230 ng/mL
same,concentration at 1 day,[3],389 ng/mL
same,concentration at 11 day,"5 mg, GeoMean, MAD 5 mg q.d., day 11",1480 ng/mL
same,concentration at 12 day,"5 mg, GeoMean, MAD 5 mg q.d., day 12",1500 ng/mL
same,concentration at 13 day,"5 mg, GeoMean, MAD 5 mg q.d., day 13",1510 ng/mL
same,concentration at 14 day,[4],1540 ng/mL
same,concentration at 1 day,[5],410 ng/mL
same,concentration at 11 day,"5 mg, Median, MAD 5 mg q.d., day 11",1540 ng/mL
same,concentration at 12 day,"5 mg, Median, MAD 5 mg q.d., day 12",1580 ng/mL
same,concentration at 13 day,"5 mg, Median, MAD 5 mg q.d., day 13",1580 ng/mL
same,concentration at 14 day,[6],1640 ng/mL
same,Tmax,"5 mg, T max, Median, MAD 5 mg q.d., day 1",2 h
same,Tmax,"5 mg, T max, Median, MAD 5 mg q.d., day 14",3 h
same,AUC,[7],20100 ng·h/mL
same,AUC,[8],76800 ng·h/mL
same,AUC,[9],21500 ng·h/mL
same,AUC,[10],82100 ng·h/mL
same,Cmax,[7],1070 ng/mL
same,Cmax,[8],3910 ng/mL
same,Cmax,[9],1140 ng/mL
same,Cmax,[10],4050 ng/mL
same,concentration at 1 day,[7],751 ng/mL
same,concentration at 11 day,"10 mg, GeoMean, MAD 10 mg q.d., day 11",2760 ng/mL
same,concentration at 12 day,"10 mg, GeoMean, MAD 10 mg q.d., day 12",2910 ng/mL
same,concentration at 13 day,"10 mg, GeoMean, MAD 10 mg q.d., day 13",2840 ng/mL
same,concentration at 14 day,[8],2850 ng/mL
same,concentration at 1 day,[9],750 ng/mL
same,concentration at 11 day,"10 mg, Median, MAD 10 mg q.d., day 11",3090 ng/mL
same,concentration at 12 day,"10 mg, Median, MAD 10 mg q.d., day 12",3240 ng/mL
same,concentration at 13 day,"10 mg, Median, MAD 10 mg q.d., day 13",3190 ng/mL
same,concentration at 14 day,[10],2820 ng/mL
same,Tmax,"10 mg, T max, Median, MAD 10 mg q.d., day 1",3 h
same,Tmax,"10 mg, T max, Median, MAD 10 mg q.d., day 14",2.2 h
same,AUC,[11],31300 ng·h/mL
same,AUC,[12],116000 ng·h/mL
same,AUC,[13],30100 ng·h/mL
same,AUC,[14],112000 ng·h/mL
same,Cmax,[11],1620 ng/mL
same,Cmax,[12],5850 ng/mL
same,Cmax,[13],1530 ng/mL
same,Cmax,[14],5800 ng/mL
same,Tmax,"15 mg, T max, Median, MAD 15 mg q.d., day 1",3 h
same,Tmax,"15 mg, T max, Median, MAD 15 mg q.d., day 14",3.5 h
same,Tmax,"Median observed T max, range, MAD all doses, days 1 and 14",1 to 3.5 h
same,Drug accumulation,treatment period of 14 days,moderate drug accumulation
